Test [1] addresses Tubulin beta-4B chain (Homo sapiens) (UniProt P68371). In words: Binding affinity to tubulin beta-4B in human A549 cells at 0.15 mM after 4 hrs by HPLC-MS based pull down assay relative to control. The format is cell-based. A digest of the protocol:
(§1)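 A549 lysate in NETN buffer (pH 8.0, 0.5% NP-40) incubated with biotinylated probe (0.15 mM final) 4 h at 4 °C, with biotin or control probe as comparators. Streptavidin Dynabeads 1 h at 4 °C, six NETN washes, proteins eluted by boiling in SDS buffer. After trypsin digestion, identification by LC-MS/MS on Q Exactive HF.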

Test [2] addresses Tubulin alpha-1C chain (Homo sapiens) (UniProt Q9BQE3). The test is described as follows: Binding affinity to tubulin alpha-1C in human A549 cells at 0.15 mM after 4 hrs by HPLC-MS based pull down assay relative to control. The format is cell-based. A digest of the protocol: as §1
For test [3], the species on record is Sus scrofa. In words: Inhibition of colchicine binding to porcine tubulin preincubated with tubulin followed by colchicine treatment measured after 2 hrs by immunoblot analysis.
For test [4], the species on record is Sus scrofa. In words: Binding affinity to porcine tubulin after overnight incubation by streptavidin pull down assay. The gist of the method: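 Purified porcine neuronal tubulin incubated with biotin, biotinylated probe or control probe in NETN buffer at 4 °C. Streptavidin Dynabeads 1 h at 4 °C, six washes, then SDS-PAGE and α-tubulin immunoblot.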
For test [5], the target named is T1, Nucleolar RNA helicase 2 (Homo sapiens) (UniProt Q9NR30).
T1 sequence (whole entry): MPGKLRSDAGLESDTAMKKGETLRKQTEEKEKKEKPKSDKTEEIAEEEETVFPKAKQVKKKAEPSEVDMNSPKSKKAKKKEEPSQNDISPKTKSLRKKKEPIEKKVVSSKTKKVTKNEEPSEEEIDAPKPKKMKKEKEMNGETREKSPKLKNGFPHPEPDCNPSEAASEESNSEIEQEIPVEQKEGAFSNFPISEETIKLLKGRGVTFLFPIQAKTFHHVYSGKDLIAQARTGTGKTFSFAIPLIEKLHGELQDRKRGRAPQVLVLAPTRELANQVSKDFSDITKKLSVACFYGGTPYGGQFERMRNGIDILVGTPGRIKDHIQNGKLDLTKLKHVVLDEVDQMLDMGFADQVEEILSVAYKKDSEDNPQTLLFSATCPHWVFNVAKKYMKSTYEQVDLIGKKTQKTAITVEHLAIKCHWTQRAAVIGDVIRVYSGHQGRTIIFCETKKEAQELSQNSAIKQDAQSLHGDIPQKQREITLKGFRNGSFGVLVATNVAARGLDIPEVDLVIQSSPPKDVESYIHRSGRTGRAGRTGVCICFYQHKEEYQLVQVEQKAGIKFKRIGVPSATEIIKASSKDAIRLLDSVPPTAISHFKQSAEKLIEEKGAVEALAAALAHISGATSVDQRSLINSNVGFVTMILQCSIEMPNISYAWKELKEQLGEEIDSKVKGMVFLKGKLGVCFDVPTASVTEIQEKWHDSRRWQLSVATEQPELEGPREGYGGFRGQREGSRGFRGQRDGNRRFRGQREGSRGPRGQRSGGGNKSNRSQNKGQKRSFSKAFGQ
In words: Binding affinity to nucleolar RNA helicase 2 in human A549 cells at 0.15 mM after 4 hrs by HPLC-MS based pull down assay relative to control. Type of test: cell-based. A digest of the protocol:
as §1

For test [6], the species on record is Sus scrofa. In words: Inhibition of colchicine binding to porcine tubulin treated 2 hrs post colchicine treatment by pull down assay. A digest of the protocol:
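Porcine neuronal tubulin was preincubated with excess taxol, colchicine, vinblastine or nocodazole for 2 h at 4 °C. Biotinylated probe was then added in NETN buffer, followed by streptavidin Dynabead pull-down for 1 h at 4 °C and six washes. Bound α-tubulin was detected by SDS–PAGE and immunoblot. Three independent experiments.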

In test [7] the target is T2, ATP-dependent RNA helicase DDX1 (Homo sapiens) (UniProt Q92499).
T2 sequence (whole entry): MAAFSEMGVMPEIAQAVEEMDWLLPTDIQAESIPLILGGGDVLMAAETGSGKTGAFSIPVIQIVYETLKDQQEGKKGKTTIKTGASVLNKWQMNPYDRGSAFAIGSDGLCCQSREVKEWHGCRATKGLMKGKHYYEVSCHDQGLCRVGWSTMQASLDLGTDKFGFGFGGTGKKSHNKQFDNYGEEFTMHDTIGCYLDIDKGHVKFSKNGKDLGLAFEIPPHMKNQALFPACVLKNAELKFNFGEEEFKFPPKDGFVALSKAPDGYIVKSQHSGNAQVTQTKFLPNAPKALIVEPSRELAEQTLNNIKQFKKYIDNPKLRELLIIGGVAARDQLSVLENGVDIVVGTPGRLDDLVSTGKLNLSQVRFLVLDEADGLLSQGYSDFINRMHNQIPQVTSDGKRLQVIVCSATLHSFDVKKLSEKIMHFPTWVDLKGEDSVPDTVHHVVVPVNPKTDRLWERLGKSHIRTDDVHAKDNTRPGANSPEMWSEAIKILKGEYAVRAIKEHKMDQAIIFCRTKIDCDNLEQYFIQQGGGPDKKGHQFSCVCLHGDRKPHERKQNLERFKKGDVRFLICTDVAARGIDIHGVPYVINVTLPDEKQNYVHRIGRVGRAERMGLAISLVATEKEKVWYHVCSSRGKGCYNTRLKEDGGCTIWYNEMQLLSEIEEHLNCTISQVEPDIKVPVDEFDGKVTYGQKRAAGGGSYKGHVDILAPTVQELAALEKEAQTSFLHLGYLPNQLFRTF
The test is described as follows: Binding affinity to DDX1 in human A549 cells at 0.15 mM after 4 hrs by HPLC-MS based pull down assay relative to control. Type of test: cell-based. The gist of the method:
as §1

For test [8], the target named is Tubulin beta-3 chain (Homo sapiens) (UniProt Q13509). In words: Binding affinity to tubulin beta-3 in human A549 cells at 0.15 mM after 4 hrs by HPLC-MS based pull down assay relative to control. The format is cell-based. A digest of the protocol: as §1
Sequence of Tubulin beta-3 chain (Homo sapiens) (Q13509 whole entry): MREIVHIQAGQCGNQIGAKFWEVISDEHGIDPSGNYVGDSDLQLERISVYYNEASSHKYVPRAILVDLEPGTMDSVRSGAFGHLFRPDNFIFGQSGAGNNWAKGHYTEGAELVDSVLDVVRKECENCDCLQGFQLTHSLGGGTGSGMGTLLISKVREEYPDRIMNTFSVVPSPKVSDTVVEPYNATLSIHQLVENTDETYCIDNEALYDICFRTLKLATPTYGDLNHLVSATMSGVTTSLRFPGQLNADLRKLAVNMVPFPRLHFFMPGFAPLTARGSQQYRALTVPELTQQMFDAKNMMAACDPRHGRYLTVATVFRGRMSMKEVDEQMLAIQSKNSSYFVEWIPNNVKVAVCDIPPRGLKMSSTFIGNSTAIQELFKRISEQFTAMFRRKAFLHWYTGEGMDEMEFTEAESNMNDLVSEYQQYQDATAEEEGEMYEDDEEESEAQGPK
In test [9] the target is Serine/arginine-rich splicing factor 1 (Homo sapiens) (UniProt Q07955). In words: Binding affinity to serine/arginine-rich-splicing factor 1 in human A549 cells at 0.15 mM after 4 hrs by HPLC-MS based pull down assay relative to control. Type of test: cell-based. The gist of the method: as §1
Sequence of Serine/arginine-rich splicing factor 1 (Homo sapiens) (Q07955 whole entry): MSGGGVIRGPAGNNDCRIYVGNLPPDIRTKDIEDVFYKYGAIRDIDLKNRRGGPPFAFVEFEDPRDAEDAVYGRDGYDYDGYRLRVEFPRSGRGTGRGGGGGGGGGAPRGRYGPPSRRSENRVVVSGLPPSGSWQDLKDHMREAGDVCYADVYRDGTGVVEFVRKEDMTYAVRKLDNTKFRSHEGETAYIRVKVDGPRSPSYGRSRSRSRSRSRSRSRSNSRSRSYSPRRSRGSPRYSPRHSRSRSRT

These results are taken from ChEMBL document CHEMBL4152279, “Synthesis, cytotoxic evaluation and target identification of thieno[2,3-d]pyrimidine derivatives with a dithiocarbamate side chain at C2 position” (Eur J Med Chem, 2018).

Calls of active or inactive are those of the source. No cut-off for these calls is given here.

Sequence of Tubulin beta-4B chain (Homo sapiens) (P68371 whole entry): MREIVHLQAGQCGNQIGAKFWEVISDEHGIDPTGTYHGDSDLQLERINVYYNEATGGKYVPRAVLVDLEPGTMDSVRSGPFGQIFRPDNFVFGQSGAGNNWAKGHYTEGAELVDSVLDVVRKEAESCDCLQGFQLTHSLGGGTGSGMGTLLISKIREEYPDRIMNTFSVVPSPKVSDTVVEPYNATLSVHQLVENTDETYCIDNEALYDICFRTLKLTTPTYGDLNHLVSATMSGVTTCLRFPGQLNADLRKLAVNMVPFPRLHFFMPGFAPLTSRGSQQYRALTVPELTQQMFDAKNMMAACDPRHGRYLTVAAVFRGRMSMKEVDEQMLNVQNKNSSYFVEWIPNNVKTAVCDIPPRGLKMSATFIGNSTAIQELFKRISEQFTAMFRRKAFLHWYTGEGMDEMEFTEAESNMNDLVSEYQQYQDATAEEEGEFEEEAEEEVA
Sequence of Tubulin alpha-1C chain (Homo sapiens) (Q9BQE3 whole entry, looked up): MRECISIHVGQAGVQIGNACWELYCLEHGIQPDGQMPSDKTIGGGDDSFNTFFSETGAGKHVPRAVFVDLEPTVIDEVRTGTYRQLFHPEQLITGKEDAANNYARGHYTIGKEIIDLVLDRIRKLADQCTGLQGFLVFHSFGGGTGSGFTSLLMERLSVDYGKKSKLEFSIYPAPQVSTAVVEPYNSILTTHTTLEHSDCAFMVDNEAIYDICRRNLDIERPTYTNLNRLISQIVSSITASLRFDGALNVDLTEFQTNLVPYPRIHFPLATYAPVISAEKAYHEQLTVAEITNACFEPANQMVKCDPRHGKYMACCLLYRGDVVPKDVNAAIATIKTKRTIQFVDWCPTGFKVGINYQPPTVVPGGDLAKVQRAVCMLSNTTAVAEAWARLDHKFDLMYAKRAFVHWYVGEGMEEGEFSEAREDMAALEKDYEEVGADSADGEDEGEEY

Turning to `Cc1cc2c(=O)[nH]c(CSC(=S)N(CCCNC(=O)CCCC[C@@H]3SC[C@@H]4NC(=O)N[C@@H]43)Cc3ccc(C#N)cc3)nc2s1`, the Activity in test [1] turned out to be 34.2%; in test [2], 16.6%; in [5], 35.1%; in test [7], 38.8%; in test [8], 16.7%; in test [9] it was 52.2%. In addition, the inhibition result in the test listed under Sus scrofa [3] and in the test listed under Sus scrofa [6] was “Active” throughout. Also, in the test listed under Sus scrofa [4], the result was Active.
